These results are taken from the array DNA melting data of Ke et al. (doi:10.1101/2024.01.08.574731).

The nature of data set [1]: folding enthalpy; higher = less favourable; fluorescence melt of hairpins on a sequencing array, two-state fit. The conditions noted are these: sodium 0.088 M. Put shortly:
(§1)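 Melting temperature and folding enthalpy were obtained by bootstrapped two-state fitting. Fits used Cy3 fluorescence of library hairpins with annealed Cy3 and quencher oligos on a sequenced MiSeq flow cell, imaged in 50 mM Na-HEPES pH 8.0, 25 mM NaCl in 2.5 °C steps up to 60 °C and normalised to pre-quench Cy3 and control constructs. Four replicates were combined by inverse-variance weighting, and fitted temperatures were raised by 9.35 °C to match UV melts.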

The nature of data set [2]: melting temperature; fluorescence melt of hairpins on a sequencing array, two-state fit, raised by 9.35 °C to match UV melts. The conditions noted are these: sodium 0.088 M. Put shortly: as §1

As to GATCACCGACGTGATC ((((((....)))))), the folding enthalpy in data set [1] is -32.5 kcal/mol. Besides, the Tm in data set [2] was found to be 54.5 °C.
The matching figures for GATCACCGAGTGATC ((((((...)))))): -34.9 kcal/mol and 55.4 °C.
In the case of GATCACCGCGGTGATC ((((((....)))))), the folding enthalpy in data set [1] was -44.1 kcal/mol. The Tm in data set [2] is 67.2 °C.
On to GATCACCGCTGTGATC ((((((....)))))), for which the folding enthalpy in data set [1] was -36.3 kcal/mol. Further, the Tm in data set [2] was found to be 57 °C.
In the case of GATCACCGTTGTGATC ((((((....)))))), the folding enthalpy in data set [1] is -39.8 kcal/mol. The Tm in data set [2] was 55.4 °C.
As to GATCACCTATGTGATC ((((((....)))))), the folding enthalpy in data set [1] is -40.1 kcal/mol. In data set [2], the Tm turned out to be 57.1 °C.
The matching figures for GATCACGAAAGTGCAATC ((((((....)))..))): -10 kcal/mol and 28.1 °C.
In the same order, the values of GATCACGAAAGTGCGATC ((((((....)))..))) are -16.3 kcal/mol and 29.5 °C.
The matching figures for GATCACGAAAGTGTGATC ((((((....)))..))): -27 kcal/mol and 47.9 °C.
On to GATCACGAGAGTGATC ((((((....)))))), for which the folding enthalpy in data set [1] is -28.4 kcal/mol. For the same sequence, in data set [2], the Tm worked out at 67.8 °C.
In the same order, the values of GATCACGAGGGTGATC ((((((....)))))) are -38.1 kcal/mol and 54.6 °C.
GATCACGCCTGTGATC ((((((....)))))): the folding enthalpy in data set [1] was -49.5 kcal/mol. Moreover, the Tm in data set [2] worked out at 59.4 °C.
The matching figures for GATCACGCGCGTGATC ((((((....)))))): -62 kcal/mol and 62.7 °C.
Regarding GATCACGGGAGTGATC ((((((....)))))), the folding enthalpy in data set [1] is -37.6 kcal/mol. Also, the Tm in data set [2] stood at 68.5 °C.
The matching figures for GATCACGGTGTGATC ((((((...)))))): -30.5 kcal/mol and 61.3 °C.
The matching figures for GATCACGGTTGTGATC ((((((....)))))): -31.2 kcal/mol and 61 °C.
In the same order, the values of GATCACGTAGGTGATC ((((((....)))))) are -39 kcal/mol and 63.9 °C.
For the sequence GATCACGTATGTGATC ((((((....)))))), in data set [1], the folding enthalpy was -38.5 kcal/mol. Besides, the Tm in data set [2] worked out at 68.2 °C.
The matching figures for GATCACGTCGTGATC ((((((...)))))): -40.5 kcal/mol and 61.1 °C.
GATCACGTGGTGATC ((((((...)))))): in data set [1], the folding enthalpy is -46.3 kcal/mol. Besides, in data set [2], the Tm turned out to be 56.5 °C.
On to GATCACGTTGGTGATC ((((((....)))))), for which, in data set [1], the folding enthalpy was -37 kcal/mol. For the same sequence, the Tm in data set [2] was determined as 58.2 °C.
In the same order, the values of GATCACGTTGTGATC ((((((...)))))) are -38.1 kcal/mol and 60.1 °C.
In the same order, the values of GATCACTAAAGTGATC ((((((....)))))) are -38.6 kcal/mol and 54.5 °C.
In the same order, the values of GATCACTACGTGATC ((((((...)))))) are -39.7 kcal/mol and 61.7 °C.
With GATCACTAGGGTGATC ((((((....)))))), in data set [1], the folding enthalpy is -41.7 kcal/mol. Further, the Tm in data set [2] came to 57.3 °C.
The matching figures for GATCACTATGGTGATC ((((((....)))))): -41.5 kcal/mol and 59 °C.
Consider GATCACTATTGTGATC ((((((....)))))), for which, in data set [1], the folding enthalpy was -37.8 kcal/mol. Further, the Tm in data set [2] turned out to be 58.3 °C.
As to GATCACTCCGGTGATC ((((((....)))))), the folding enthalpy in data set [1] was -37.8 kcal/mol. Further, the Tm in data set [2] was found to be 56.9 °C.
Turning to GATCACTCGAGTGATC ((((((....)))))), in data set [1], the folding enthalpy was -39.9 kcal/mol. Further, in data set [2], the Tm was determined as 59.4 °C.
In the same order, the values of GATCACTCGGGTGATC ((((((....)))))) are -37.4 kcal/mol and 57.6 °C.
On to GATCACTCGGTGATC ((((((...)))))), for which the folding enthalpy in data set [1] was -37.8 kcal/mol. In addition, the Tm in data set [2] is 58.9 °C.
As for GATCACTGCTGTGATC ((((((....)))))), in data set [1], the folding enthalpy was -38.2 kcal/mol. Further, in data set [2], the Tm was 57.1 °C.
Turning to GATCACTGGCGTGATC ((((((....)))))), the folding enthalpy in data set [1] was -41.4 kcal/mol. Moreover, in data set [2], the Tm amounted to 55.2 °C.
As to GATCACTTAAGTGATC ((((((....)))))), the folding enthalpy in data set [1] was -38 kcal/mol. The Tm in data set [2] was found to be 59.3 °C.
The matching figures for GATCACTTCGTGATC ((((((...)))))): -46.6 kcal/mol and 58.9 °C.
GATCACTTCTGTGATC ((((((....)))))): in data set [1], the folding enthalpy was -38.4 kcal/mol. Moreover, in data set [2], the Tm came out at 58.9 °C.
The matching figures for GATCAGAAAACTGATC ((((((....)))))): -29.2 kcal/mol and 43.6 °C.
As to GATCAGAACACTGATC ((((((....)))))), the folding enthalpy in data set [1] was -32.1 kcal/mol. Further, in data set [2], the Tm was determined as 48.5 °C.
Consider GATCAGAACGCTGATC ((((((....)))))), for which the folding enthalpy in data set [1] was -29.5 kcal/mol. Also, the Tm in data set [2] was 47.3 °C.
The matching figures for GATCAGAAGCCTGATC ((((((....)))))): -31.7 kcal/mol and 47.1 °C.
For GATCAGAATACTGATC ((((((....)))))), in data set [1], the folding enthalpy is -39.2 kcal/mol. Also, the Tm in data set [2] was determined as 47.4 °C.
In the same order, the values of GATCAGAATTCTGATC ((((((....)))))) are -43.5 kcal/mol and 50.4 °C.
The matching figures for GATCAGACAACTGATC ((((((....)))))): -32.3 kcal/mol and 45.9 °C.
In the same order, the values of GATCAGACACCTGATC ((((((....)))))) are -34.1 kcal/mol and 47.1 °C.
In the case of GATCAGACGACTGATC ((((((....)))))), the folding enthalpy in data set [1] is -39.2 kcal/mol. Besides, the Tm in data set [2] is 47.5 °C.
For GATCAGACTACTGATC ((((((....)))))), the folding enthalpy in data set [1] was -33 kcal/mol. In addition, the Tm in data set [2] is 49.1 °C.
In the same order, the values of GATCAGAGAGCTGATC ((((((....)))))) are -31 kcal/mol and 46.2 °C.
In the same order, the values of GATCAGAGCACTGATC ((((((....)))))) are -36.5 kcal/mol and 49.3 °C.
In the same order, the values of GATCAGAGTTCTGATC ((((((....)))))) are -36.6 kcal/mol and 50.5 °C.
As to GATCAGATGACTGATC ((((((....)))))), the folding enthalpy in data set [1] was -35.3 kcal/mol. In addition, the Tm in data set [2] stood at 47.8 °C.
The matching figures for GATCAGATGTCTGATC ((((((....)))))): -41.8 kcal/mol and 49.7 °C.
For GATCAGATTTCTGATC ((((((....)))))), the folding enthalpy in data set [1] is -41 kcal/mol. Moreover, the Tm in data set [2] was 52.9 °C.
The matching figures for GATCAGCACACTGATC ((((((....)))))): -32.3 kcal/mol and 53.4 °C.
In the same order, the values of GATCAGCACTCTGATC ((((((....)))))) are -30.8 kcal/mol and 49.9 °C.
Regarding GATCAGCAGTCTGATC ((((((....)))))), the folding enthalpy in data set [1] is -34.4 kcal/mol. For the same sequence, the Tm in data set [2] worked out at 48.8 °C.
In the same order, the values of GATCAGCCACCTGATC ((((((....)))))) are -33.8 kcal/mol and 49.6 °C.
The matching figures for GATCAGCCCCCTGATC ((((((....)))))): -36.2 kcal/mol and 48.2 °C.
Turning to GATCAGCCGCCTGATC ((((((....)))))), the folding enthalpy in data set [1] was -32.5 kcal/mol. The Tm in data set [2] amounted to 50.5 °C.
Regarding GATCAGCCGCTGATC ((((((...)))))), the folding enthalpy in data set [1] is -41 kcal/mol. The Tm in data set [2] came to 48.7 °C.
In the same order, the values of GATCAGCCGTCTGATC ((((((....)))))) are -43.6 kcal/mol and 51.6 °C.
On to GATCAGCGCCCTGATC ((((((....)))))), for which, in data set [1], the folding enthalpy is -39.5 kcal/mol. The Tm in data set [2] was 49 °C.
In the same order, the values of GATCAGCGCTCTGATC ((((((....)))))) are -33.9 kcal/mol and 50.4 °C.
The matching figures for GATCAGCGGACTGATC ((((((....)))))): -33.9 kcal/mol and 50.3 °C.
Take GATCAGCGGGCTGATC ((((((....)))))): the folding enthalpy in data set [1] is -38.8 kcal/mol. The Tm in data set [2] was 63.8 °C.
Turning to GATCAGCTATCTGATC ((((((....)))))), the folding enthalpy in data set [1] was -34.7 kcal/mol. In addition, in data set [2], the Tm turned out to be 49.3 °C.
In the same order, the values of GATCAGCTCACTGATC ((((((....)))))) are -31.9 kcal/mol and 52.2 °C.
In the same order, the values of GATCAGCTCCCTGATC ((((((....)))))) are -32.3 kcal/mol and 49.1 °C.
In the same order, the values of GATCAGCTCTCTGATC ((((((....)))))) are -36.9 kcal/mol and 49.3 °C.
GATCAGCTGACTGATC ((((((....)))))): in data set [1], the folding enthalpy is -37.6 kcal/mol. In data set [2], the Tm was 51.5 °C.
For GATCAGCTTGCTGATC ((((((....)))))), the folding enthalpy in data set [1] is -47.5 kcal/mol. The Tm in data set [2] amounted to 68.8 °C.
Turning to GATCAGGAGCTGATC ((((((...)))))), in data set [1], the folding enthalpy is -32.3 kcal/mol. In addition, the Tm in data set [2] was 46.5 °C.
The matching figures for GATCAGGATCCTGATC ((((((....)))))): -53.1 kcal/mol and 54.3 °C.
In the same order, the values of GATCAGGCCCCTGATC ((((((....)))))) are -46.1 kcal/mol and 53.1 °C.
The matching figures for GATCAGGCGCCTGATC ((((((....)))))): -52.1 kcal/mol and 60.8 °C.
Regarding GATCAGGCGTCTGATC ((((((....)))))), the folding enthalpy in data set [1] was -39.3 kcal/mol. Further, the Tm in data set [2] worked out at 51 °C.
Turning to GATCAGGCTACTGATC ((((((....)))))), in data set [1], the folding enthalpy is -43.8 kcal/mol. In addition, the Tm in data set [2] came out at 57.4 °C.
